Compound activity (PubChem BioAssay)
procasp3 activ = procaspase-3 (human) activation | activation, % at 8.5 µM | recombinant procaspase-3 D3A, Ac-DEVD-pNA absorbance 405 nm | AID 463141 | 330,000 tested, 0.11% active;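 active means activation above the mean of all tested compounds plus 3 SD, cut at about 21% in these data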;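 further: 0% = DMSO alone and 100% = DMSO wells spiked with extra 5 µM PC-3 D3A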
Target sequence (P42574 whole entry D9A/D28A/D175A): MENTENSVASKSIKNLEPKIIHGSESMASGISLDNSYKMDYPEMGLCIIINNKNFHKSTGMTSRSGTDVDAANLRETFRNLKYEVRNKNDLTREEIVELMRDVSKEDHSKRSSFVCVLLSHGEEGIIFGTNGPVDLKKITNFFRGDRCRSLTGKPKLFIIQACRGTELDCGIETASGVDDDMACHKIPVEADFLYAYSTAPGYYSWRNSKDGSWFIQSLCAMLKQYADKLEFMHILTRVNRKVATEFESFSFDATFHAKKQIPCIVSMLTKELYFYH
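Compound: 8.5 µM single point, 0.8% DMSO / Material: Autoprocessing-dead procaspase-3 D3A mutant enzyme / Timing: 1 h preincubation plus 2 h reaction at 25 °C / Medium: Zinc-free HEPES/NaCl buffer with 0.01% Triton X-100 at pH 7.4 / Technique: 405 nm absorbance of p-nitroaniline, reads at 0 and 120 min / Repeats: one well per compound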
proCasp7 act = counter-screen: procaspase-7 (human) activation; recombinant procaspase-7, Ac-DEVD-pNA absorbance 405 nm; D23A/D198A/D206A triple mutant, cannot self-cleave; scale: DMSO 0, 5 µM enzyme 100; activation, % at 8.5 µM; 330,000 tested, 0.093% active; AID 463210;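 active means percent activation above the screen-wide mean plus 3 SD, cut at about 25% in these data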
Target sequence (P55210 whole entry D23A/D198A/D206A): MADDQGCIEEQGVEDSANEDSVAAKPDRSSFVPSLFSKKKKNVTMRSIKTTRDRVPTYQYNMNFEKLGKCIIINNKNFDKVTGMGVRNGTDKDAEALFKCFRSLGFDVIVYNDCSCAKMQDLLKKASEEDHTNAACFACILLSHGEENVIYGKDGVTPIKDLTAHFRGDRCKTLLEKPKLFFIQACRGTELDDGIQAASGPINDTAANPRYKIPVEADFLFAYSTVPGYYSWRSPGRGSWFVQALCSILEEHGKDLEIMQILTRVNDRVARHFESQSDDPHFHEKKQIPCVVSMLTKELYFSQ
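Assay system: Uncleavable procaspase-7 mutant enzyme; Input: 2 µM procaspase-7 mutant as dispensed; Also added: DEVD-pNA substrate; Medium: Zinc-free HEPES pH 7.4 with 300 mM NaCl, 0.01% Triton X-100; Timing: 1 h compound preincubation, 2 h substrate cleavage, 25 °C; Measured by: Epi-absorbance of released pNA at 405 nm, two timepoints.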
GAA850 FXN act = activators of GAA850 frataxin (FXN) promoter | HEK293 lucGAA850 FXN promoter luciferase reporter, 24 h; percent of 10 µM SAHA response | activation, % at 6 µM | 360,000 tested, 0.56% active;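 active means activation above the average of all compounds screened plus 3 SD, cutoff fixed separately per campaign, cut at about 7.5% in these data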;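 further: 0% = DMSO wells and 100% = 10 µM SAHA wells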
GAA30 FXN cntr = counter-screen for GAA850 frataxin promoter activators: GAA30 promoter activation; shares compounds with GAA850 FXN act; HEK293 lucGAA30 FXN promoter luciferase, 24 h; DMSO = 0%, 5 µM ipriflavone = 100%; activation, % at 6 µM; 1,900 tested, 66% active; AID 588350;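 active means mean activation above the mean of solvent-only control wells plus 3 SD, cut at about 22% in these data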;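 further: counterscreen of GAA850 promoter hits where activity marks nonselective or luminescence artifacts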
FXN GAA850 conf = confirmation of GAA850 frataxin (FXN) promoter activators. shares compounds with GAA850 FXN act. activation, % at 6 µM. HEK293 lucGAA850 FXN promoter luciferase reporter, 24 h; 100% = activation by SAHA. 1,900 tested, 86% active;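 active means mean activation above a set limit taken from the primary screen, cut at about 8% in these data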;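 further: 0% = DMSO wells and 100% = 10 µM SAHA wells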
The depositor's hits bear a star. Sampled rows, rich in hits. Any-hit rate of the full collection: about 0.7%.

O=C(Nc1cccc(Cl)c1)c1ccccc1 was read as procasp3 activ 0.9, proCasp7 act 0.4, GAA850 FXN act 7.7*, GAA30 FXN cntr 75.9* and FXN GAA850 conf 20.1*.
CC(C)(C)n1nnnc1C(c1ccc(C(F)(F)F)cc1)N(Cc1ccc(F)cc1)Cc1ccco1 (stereo unspecified) was read as procasp3 activ 1.9, proCasp7 act -6.3, GAA850 FXN act 8.7*, GAA30 FXN cntr 15.9 and FXN GAA850 conf 14.3*.
CC1(C(=O)NS(=O)(=O)c2ccccc2)CCN1C(=O)CC1CC1 (stereo unspecified) was read as GAA850 FXN act 0.5.
Cc1c(Cc2ccccc2)sc(/N=C/c2ccc3ccccc3c2)c1C(N)=O was read as procasp3 activ -5.0, proCasp7 act -10.8 and GAA850 FXN act -3.2.
Screening C=CCNC(=S)N/N=C/c1ccc(C(F)(F)F)cc1 returned procasp3 activ -0.3, proCasp7 act -0.1 and GAA850 FXN act -1.9.
Screening CNc1oc(/C=C/c2ccccc2)nc1C#N returned procasp3 activ -24.1, proCasp7 act -11.1, GAA850 FXN act 8.3*, GAA30 FXN cntr 132.9* and FXN GAA850 conf 40.0*.
Screening COc1cc(/C=C(/C#N)C(=O)Nc2ccc(C)cc2)ccc1Oc1nc(Cl)ncc1F returned procasp3 activ -1.9, proCasp7 act -7.1 and GAA850 FXN act -1.3.
Screening CCCCOc1cccc(C(=O)Nc2ccc(S(=O)(=O)Nc3nnc(CC)s3)cc2)c1 returned procasp3 activ 8.2, proCasp7 act -2.7 and GAA850 FXN act 1.5.
`C/C(=N\Nc1nc2ccccc2[nH]1)c1ccc(Cl)s1` gave procasp3 activ -7.4, proCasp7 act -3.4 and GAA850 FXN act 2.6.
For O=C(COc1ccccc1Cl)NC(=O)NC1CCCC1 the results were procasp3 activ 2.0, proCasp7 act -1.9, GAA850 FXN act 8.0*, GAA30 FXN cntr 111.4* and FXN GAA850 conf 29.6*.
O=C(CCC(=O)N1CCN(c2ccc(C(F)(F)F)cn2)CC1)c1cccs1 was read as procasp3 activ 1.9, proCasp7 act -6.0 and GAA850 FXN act -0.1.
`O=C(Nc1ccncc1)C1CCC(CNS(=O)(=O)c2cccc3nsnc23)CC1` (stereo unspecified) gave procasp3 activ -4.8, proCasp7 act 7.3 and GAA850 FXN act -1.4.
`COc1ccc(C2=NN(c3ccccc3)C(c3ccc(OC)c(OC)c3)C2)cc1` (stereo unspecified) gave procasp3 activ -13.7, proCasp7 act -22.8 and GAA850 FXN act 6.0.
`COc1cc(/C=C/C(=O)N2C(=O)c3cccc(N)c3C2=O)cc(OC)c1OC` gave procasp3 activ 6.3, proCasp7 act -7.0 and GAA850 FXN act 5.1.
Screening O=C(NNC(=S)Nc1cccc(Cl)c1)c1ccccc1 returned procasp3 activ 2.0, proCasp7 act -8.0 and GAA850 FXN act 4.9.
For O=C(c1cc(-c2ccccc2Cl)on1)N1CCN(C(=O)c2ccco2)CC1 the results were procasp3 activ 5.4, proCasp7 act -0.5 and GAA850 FXN act 3.8.
`CCOc1ccccc1NC(=O)COc1coc(CN2CCCc3ccccc32)cc1=O` gave procasp3 activ -4.5, proCasp7 act 1.1 and GAA850 FXN act -0.2.
`Cc1nc2c(-c3ccc(F)cc3)cnn2c2c1CCC2` gave procasp3 activ 4.0, proCasp7 act 1.7, GAA850 FXN act 8.2*, GAA30 FXN cntr 90.4* and FXN GAA850 conf 29.2*.
For Cc1noc(C)c1COc1ccccc1C(=O)N(C)CC(=O)Nc1ccc(F)cc1 the results were procasp3 activ 8.4, proCasp7 act 0.3 and GAA850 FXN act 1.0.
C=CCNc1sc(C(=O)c2ccc(C)cc2)c(N)c1C#N was read as procasp3 activ -112.7, proCasp7 act -6.1 and GAA850 FXN act 3.4.
`Cc1cccc(NC(=O)CCC(=O)N/N=C/c2ccco2)c1` gave procasp3 activ 3.4, proCasp7 act 3.9 and GAA850 FXN act 1.6.
Screening S=C(c1ccc(-c2ccccc2Cl)o1)N1CCCCC1 returned procasp3 activ 6.8, proCasp7 act 3.8, GAA850 FXN act 8.6*, GAA30 FXN cntr 112.8* and FXN GAA850 conf 39.2*.
For O=C(c1ccco1)N1CCN(C(=O)c2ccc(-c3ccccc3Cl)o2)CC1 the results were procasp3 activ -0.9, proCasp7 act 2.9, GAA850 FXN act 7.6*, GAA30 FXN cntr 88.1* and FXN GAA850 conf 30.4*.
COc1ccc(CCN(C)CC(O)COc2ccc(C(C)=O)cc2OC)cc1OC (stereo unspecified) was read as procasp3 activ 5.6, proCasp7 act -2.6 and GAA850 FXN act 0.8.
CSc1ncccc1C(=O)Nc1ccc(F)c(F)c1F was read as procasp3 activ 1.5, proCasp7 act 6.1 and GAA850 FXN act 1.6.
`Cc1ccc(Cn2ncc(Cl)c(Cl)c2=O)cc1` gave procasp3 activ 5.5, proCasp7 act -4.0 and GAA850 FXN act 1.6.
`CCN(C(=O)Cc1c(C(=O)O)n(C)c2ccccc12)c1cccc(C)c1` gave procasp3 activ -0.6, proCasp7 act 3.0 and GAA850 FXN act 1.1.
`Cn1cccc1/C=C1\CCC/C(=C\c2cccn2C)C1=O` gave procasp3 activ -23.1, proCasp7 act -7.7, GAA850 FXN act 12.3*, GAA30 FXN cntr 98.9* and FXN GAA850 conf 38.8*.
`CNC(=O)NC(=O)COC(=O)/C=C/c1cccc(Br)c1` gave procasp3 activ 8.3, proCasp7 act 11.8 and GAA850 FXN act -0.6.
Screening CCCCCc1ccc(-c2nnc(N)s2)cc1 returned procasp3 activ 8.6, proCasp7 act 2.1, GAA850 FXN act 7.8*, GAA30 FXN cntr 78.1* and FXN GAA850 conf 21.1*.
Screening O=C(Nc1nc2ccccc2[nH]1)C1CCC1 returned procasp3 activ 9.6, proCasp7 act 10.4 and GAA850 FXN act 5.3.
For O=C(CN1CCN(C(=O)C2CCCO2)CC1)Nc1ccc(Cl)c(Cl)c1 (stereo unspecified) the results were procasp3 activ 4.3, proCasp7 act -0.4 and GAA850 FXN act -0.2.
`O=C(Nc1ccc2nsnc2c1)N1CCCCCC1` gave procasp3 activ -3.3, proCasp7 act 0.3 and GAA850 FXN act 1.1.
For CSc1nnc(-c2cccn(Cc3ccccc3)c2=O)o1 the results were procasp3 activ 8.8, proCasp7 act 8.6 and GAA850 FXN act 1.9.
Screening CCCn1c2ccccc2c2cc(C(=O)O)ccc21 returned procasp3 activ 4.4, proCasp7 act 5.0 and GAA850 FXN act 2.2.
`N/C(=N\NS(=O)(=O)c1ccc(Cl)cc1)c1ccccn1` gave procasp3 activ -5.1, proCasp7 act 5.1 and GAA850 FXN act -0.8.
